Source: ChEMBL document CHEMBL1147085, “Metabolism and pharmacokinetics of a novel Src kinase inhibitor TG100435 ([7-(2,6-dichloro-phenyl)-5-methyl-benzo[1,2,4]triazin-3-yl]-[4-(2-pyrrolidin-1-yl-ethoxy)-phenyl]-amine) and its active N-oxide metabolite TG100855 …” (Drug Metab Dispos, 2007)

What was measured:
[1] = Volume of distribution in BALB/c mouse at 5 mg/kg, iv; assay type: ADME, organism-based; set-up: dose 5 mg/kg, route intravenous; settings: in vivo
[2] = AUC (0 to infinity) in Sprague-Dawley rat at 30 mg/kg, po; assay type: ADME, organism-based; set-up: time infinity, dose 30 mg/kg, route oral; settings: plasma
[3] = AUC (0 to infinity) in Beagle dog at 25 mg/kg, po; assay type: ADME, organism-based, Canis lupus familiaris; set-up: time infinity, dose 25 mg/kg, route oral; settings: plasma
[4] = Bioavailability in Sprague-Dawley rat at 25 mg/kg, po; assay type: ADME, organism-based; settings: in vivo
[5] = Cmax in BALB/c mouse at 25 mg/kg, po; assay type: ADME, organism-based; set-up: dose 25 mg/kg, route oral; settings: in vivo
Outline: (§1)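 Male BALB/c mice (~25 g); fasted overnight for single p.o. dosing, not fasted for i.v. or i.p. dosing. Composite blood sampling, n=3 per time point: 5, 15, 30 min, 1, 3, 6, 24, 48 hr after i.v. dose; 0.5, 1, 3, 5, 8, 24, 30, 48 hr after p.o. or i.p. dose. Heparinized plasma, both parent and N-oxide measured by LC/MS/MS (MRM 494.2/98.1 and 510.2/98.1); non-compartmental analysis, AUC by linear trapezoidal rule.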

[6] = AUC (0 to last) in BALB/c mouse at 25 mg/kg, po; assay type: ADME, organism-based; set-up: time 0 - last, dose 25 mg/kg, route oral; settings: plasma; outline: as §1
[7] = Tmax in Sprague-Dawley rat at 25 mg/kg, po; assay type: ADME, organism-based; set-up: dose 25 mg/kg, route oral; settings: in vivo
[8] = Bioavailability in Beagle dog at 25 mg/kg, po; assay type: ADME, organism-based, Canis lupus familiaris; settings: in vivo
[9] = Clearance in BALB/c mouse at 5 mg/kg, iv; assay type: ADME, organism-based; set-up: dose 5 mg/kg, route intravenous; settings: in vivo; outline: as §1
[10] = Volume of distribution in Sprague-Dawley rat at 5 mg/kg, iv; assay type: ADME, organism-based; set-up: dose 5 mg/kg, route intravenous; settings: in vivo
[11] = AUC (0 to infinity) in BALB/c mouse at 40 mg/kg, po; assay type: ADME, organism-based; set-up: time infinity, dose 40 mg/kg, route oral; settings: plasma; outline: as §1
[12] = AUC (0 to last) in Sprague-Dawley rat at 25 mg/kg, po; assay type: ADME, organism-based; set-up: time 0 - last, dose 25 mg/kg, route oral; settings: plasma
[13] = Volume of distribution in Beagle dog at 5 mg/kg, iv; assay type: ADME, organism-based, Canis lupus familiaris; set-up: dose 5 mg/kg, route intravenous; settings: in vivo
[14] = AUC (0 to infinity) in Sprague-Dawley rat at 25 mg/kg, po; assay type: ADME, organism-based; set-up: time infinity, dose 25 mg/kg, route oral; settings: plasma
[15] = AUC (0 to infinity) in Beagle dog at 5 mg/kg, iv; assay type: ADME, organism-based, Canis lupus familiaris; set-up: time infinity, dose 5 mg/kg, route intravenous; settings: plasma
[16] = Clearance in Beagle dog at 5 mg/kg, iv; assay type: ADME, organism-based, Canis lupus familiaris; set-up: dose 5 mg/kg, route intravenous; settings: in vivo
[17] = AUC (0 to infinity) in Sprague-Dawley rat at 5 mg/kg, iv; assay type: ADME, organism-based; set-up: time infinity, dose 5 mg/kg, route intravenous; settings: plasma
[18] = AUC (0 to infinity) in BALB/c mouse at 25 mg/kg, po; assay type: ADME, organism-based; set-up: time infinity, dose 25 mg/kg, route oral; settings: plasma; outline: as §1
[19] = Half life in BALB/c mouse at 5 mg/kg, iv; assay type: ADME, organism-based; set-up: dose 5 mg/kg, route intravenous; settings: in vivo; outline: as §1
Canis familiaris = test: Bioavailability in Beagle dog assessed as AUC of ([7-(2,6-Dichloro-phenyl)-5-methyl-benzo[1,2,4]triazin-3-yl]-{4-[2-(1-pyrrolidin-1-yl-ethoxy)-phenyl]-amine) at 25 mg/kg, po; assay type: ADME, organism-based, Canis lupus familiaris; settings: in vivo
[20] = Half life in Sprague-Dawley rat at 5 mg/kg, iv; assay type: ADME, organism-based; set-up: dose 5 mg/kg, route intravenous; settings: in vivo
[21] = Drug level in BALB/c mouse plasma at 5 mg/kg, iv; assay type: ADME, organism-based; set-up: dose 5 mg/kg, route intravenous; outline: as §1
[22] = Cmax in Beagle dog at 25 mg/kg, po; assay type: ADME, organism-based, Canis lupus familiaris; set-up: dose 25 mg/kg, route oral; settings: in vivo
[23] = Drug level in Sprague-Dawley rat plasma at 5 mg/kg, iv; assay type: ADME, organism-based; set-up: dose 5 mg/kg, route intravenous
[24] = Half life in Beagle dog at 5 mg/kg, iv; assay type: ADME, organism-based, Canis lupus familiaris; set-up: dose 5 mg/kg, route intravenous; settings: in vivo
[25] = AUC (0 to infinity) in BALB/c mouse at 5 mg/kg, iv; assay type: ADME, organism-based; set-up: time infinity, dose 5 mg/kg, route intravenous; settings: plasma; outline: as §1
[26] = Drug level in Beagle dog plasma at 5 mg/kg, iv; assay type: ADME, organism-based, Canis lupus familiaris; set-up: dose 5 mg/kg, route intravenous
[27] = AUC (0 to last) in Beagle dog at 25 mg/kg, po; assay type: ADME, organism-based, Canis lupus familiaris; set-up: dose 25 mg/kg, route oral, time 0 - last; settings: plasma
[28] = Clearance in Sprague-Dawley rat at 5 mg/kg, iv; assay type: ADME, organism-based; set-up: dose 5 mg/kg, route intravenous; settings: in vivo

Cc1cc(-c2c(Cl)cccc2Cl)cc2nnc(Nc3ccc(OCCN4CCCC4)cc3)nc12
Vd [1]: 9.4 L/kg | AUC(0-inf) [2]: 8120 ng·h/mL | AUC(0-inf) [3]: 3110 ng·h/mL | bioavailability [4]: 23% | Cmax [5]: 618 ng/mL | AUC(0-t) [6]: 15000 ng·h/mL | Tmax [7]: 8 h | bioavailability [8]: 10.7% | clearance [9]: 20.1 mL/min/kg | Vd [10]: 9.4 L/kg | AUC(0-inf) [11]: 35100 ng·h/mL | AUC(0-t) [12]: 7980 ng·h/mL | Vd [13]: 18.7 L/kg | AUC(0-inf) [14]: 8010 ng·h/mL | AUC(0-inf) [15]: 5800 ng·h/mL | clearance [16]: 14.5 mL/min/kg | AUC(0-inf) [17]: 7030 ng·h/mL | AUC(0-inf) [18]: 15300 ng·h/mL | half-life [19]: 5.4 h | AUC (Canis familiaris): 6470 ng·h/mL | half-life [20]: 8.9 h | C0 [21]: 873 ng/mL | Cmax [22]: 102 ng/mL | C0 [23]: 1650 ng/mL | half-life [24]: 15.1 h | AUC(0-inf) [25]: 4140 ng·h/mL | C0 [26]: 1660 ng/mL | AUC(0-t) [27]: 2540 ng·h/mL | clearance [28]: 12.7 mL/min/kg
